Xi reactivation = activators of inactive X chromosome reactivation, primary screen, imaging, XiGFP fibroblasts, GFP high-content imaging, set 2; XiGFP mouse fibroblasts, % GFP-positive cells imaging, 3 d; cells co-treated with 5-aza-dC sensitizer; scaled so ellipticine positive control = 100%; activation, % at 7.58 µM; 360,000 tested, 0.055% active; AID 743238, 2013;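 active = mean normalized replicate activation at least 10% and every replicate at or above 10%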
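Material: XiGFP fibroblasts, SV40-immortalized; Buffer or medium: DMEM containing 5-aza-dC; Compound dosing: single point; Times: 3 days compound exposure.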
MLL AF4-AF9 inh = inhibitors of AF4 peptide binding to AF9, primary screen, biochemical, AlphaScreen, biotin-AF4 peptide, FLAG-AF9, single point; Protein AF-9 (Homo sapiens), P42568; inhibition, % at 10 µM; 350,000 tested, 0.47% active; AID 651704, 2012;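 active = every replicate reaching a set inhibition limit, whatever the replicate mean, cut at about 25% in these data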
Target sequence (P42568 whole entry, looked up): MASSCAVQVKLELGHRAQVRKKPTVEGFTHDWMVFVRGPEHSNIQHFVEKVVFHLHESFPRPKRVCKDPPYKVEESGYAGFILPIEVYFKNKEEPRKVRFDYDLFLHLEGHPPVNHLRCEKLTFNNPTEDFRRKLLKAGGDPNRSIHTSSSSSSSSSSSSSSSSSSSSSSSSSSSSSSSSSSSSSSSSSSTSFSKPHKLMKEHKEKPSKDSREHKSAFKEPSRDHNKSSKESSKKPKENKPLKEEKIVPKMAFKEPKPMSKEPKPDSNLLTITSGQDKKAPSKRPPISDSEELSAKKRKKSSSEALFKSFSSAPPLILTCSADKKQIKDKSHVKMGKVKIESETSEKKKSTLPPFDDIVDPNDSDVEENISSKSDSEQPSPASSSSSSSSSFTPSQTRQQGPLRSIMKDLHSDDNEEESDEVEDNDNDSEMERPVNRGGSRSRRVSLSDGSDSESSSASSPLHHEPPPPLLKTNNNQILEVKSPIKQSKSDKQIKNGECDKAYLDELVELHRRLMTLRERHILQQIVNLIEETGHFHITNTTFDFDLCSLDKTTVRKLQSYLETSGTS
PGC1a acetyl inh = inhibitors of PGC1a acetylation signal, primary screen, cell-based, U2OS, AlphaScreen, inhibitor mode | inhibition, % at 15.6 µM | 350,000 tested, 0.17% active | AlphaScreen anti-acetyl-lysine; with virally co-expressed GCN5 acetyltransferase | AID 651687, 2012;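 active = every replicate shows inhibition of at least 40%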
PAX8 reporter = inhibitors of PAX8-driven TPO luciferase reporter, primary screen, RMG-I cells, single concentration; SteadyGlo, 24 h; inhibition, % at 12.6 µM; 360,000 tested, 1.2% active; AID 652154, 2013;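 active = mean replicate inhibition at least 60% with every replicate also reaching 60%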;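 note: luciferase light reporting Pax8 driven TPO promoter activity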
GSIS activator = GLuc luminescence reporter in INS-1E cells, primary screen for activators of glucose-dependent secretion of insulin. INS-1E GLuc reporter insulin secretion, 2-3 h. activation, % at 16.6 µM. 370,000 tested, 0.61% active. AID 743287, 2014;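 active = lowest replicate activation of at least 40%, so every replicate reaches that level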
EWS-Fli inh = EWS/Fli-driven NR0B1 reporter inhibitors, primary screen, A673 cells, NR0B1 luciferase, luminescence, MLPCN library | 350,000 tested, 0.67% active | viability-normalised | AID 651661, 2012 | inhibition, % at 12.6 µM;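 active = mean inhibition of at least 50% after viability correction, with every replicate also passing that limit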;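 note: firefly luciferase signal divided by Alamar Blue viability fluorescence both relative to DMSO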
DNA binding = DNA binders by acridine orange displacement, dose response, counter-screen for EWS/Fli inhibitor project, biochemical, fluorescence polarization, cherry-pick; shares compounds with EWS-Fli inh; salmon sperm DNA acridine orange fluorescence polarization; AC35, µM (doses to about 68 µM); 640 tested, 2% active;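 active = fitted curve reaches a 35% signal fall AC35 below twice the sample's top valid tested dose, actives reach about 48 µM in these data; inactive = the rest, including activity in the rising direction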;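 note: lower polarization ratio signals compound binding to DNA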
Numbers stand for hits. Hits are enriched below; roughly 2.1% of the tested compounds scored in any of these assays.

How did C[C@H]1CN([C@@H](C)CO)C(=O)CCCn2cc(nn2)CO[C@H]1CN(C)C(=O)Nc1cccc(Oc2ccccn2)c1 do in these assays?
Xi reactivation: inactive; PGC1a acetyl inh: inactive; PAX8 reporter: inactive; GSIS activator: inactive; EWS-Fli inh: inactive

What do the screens show for `CO[C@H]1CN(C)C(=O)c2ccc(NS(=O)(=O)c3cn(C)cn3)cc2OC[C@@H](C)N(CC2CC2)C[C@@H]1C`?
Xi reactivation: inactive; MLL AF4-AF9 inh: inactive; PGC1a acetyl inh: inactive; PAX8 reporter: inactive; GSIS activator: inactive; EWS-Fli inh: inactive

What do the screens show for `COc1ccc(NC(=S)N=Nc2c(O)[nH]c3ccccc23)cc1`?
Xi reactivation: inactive; MLL AF4-AF9 inh: inactive; PGC1a acetyl inh: inactive; PAX8 reporter: inactive; GSIS activator: inactive; EWS-Fli inh: 56; DNA binding: inactive

What do the screens show for `COc1ccc(-c2cnc3c(NC=O)cc(-c4ccccc4OC)cn23)cc1OC`?
Xi reactivation: inactive; MLL AF4-AF9 inh: inactive; PGC1a acetyl inh: inactive; PAX8 reporter: 100; GSIS activator: inactive; EWS-Fli inh: 58; DNA binding: inactive

Results for O=C(c1ccc(CS(=O)c2ccccc2Cl)o1)N1CCOCC1 (centres undefined) ?
Xi reactivation: inactive; MLL AF4-AF9 inh: inactive; PGC1a acetyl inh: inactive; PAX8 reporter: inactive; GSIS activator: inactive; EWS-Fli inh: inactive

How did C/C(CC(=O)NCc1ccco1)=N\NC(=O)COc1ccc(Cl)cc1Cl do in these assays?
Xi reactivation: inactive; MLL AF4-AF9 inh: inactive; PGC1a acetyl inh: inactive; PAX8 reporter: inactive; GSIS activator: inactive; EWS-Fli inh: inactive

Results for COc1ccc(/C=C2\SC(=O)N(CCCC(=O)Nc3ccc(C(=O)O)cc3)C2=O)cc1 ?
Xi reactivation: inactive; MLL AF4-AF9 inh: inactive; PGC1a acetyl inh: inactive; PAX8 reporter: inactive; EWS-Fli inh: 82.3; DNA binding: inactive

Results for C[C@H](CO)N1C[C@H](C)[C@@H](CN(C)Cc2ccc3c(c2)OCO3)OCCCC[C@H](C)Oc2ccc(NC(=O)CCCN(C)C)cc2C1=O ?
Xi reactivation: inactive; MLL AF4-AF9 inh: inactive; PGC1a acetyl inh: inactive; PAX8 reporter: inactive; GSIS activator: inactive; EWS-Fli inh: inactive

Results for CCCC(=O)Nc1ccc2c(c1)C(=O)N(C)C[C@H](OC)[C@@H](C)CN(Cc1ccc(-c3ccccn3)cc1)[C@H](C)CO2 ?
Xi reactivation: inactive; MLL AF4-AF9 inh: inactive; PGC1a acetyl inh: inactive; PAX8 reporter: inactive; GSIS activator: inactive; EWS-Fli inh: inactive

What do the screens show for `O=C(Sc1cccc2cccnc12)c1ccccc1Br`?
Xi reactivation: inactive; MLL AF4-AF9 inh: inactive; PAX8 reporter: 100; GSIS activator: inactive; EWS-Fli inh: 50; DNA binding: inactive

How did Fc1cccc(CSc2ccc(-c3ccco3)nn2)c1 do in these assays?
Xi reactivation: inactive; PGC1a acetyl inh: inactive; PAX8 reporter: inactive; GSIS activator: inactive

What do the screens show for `COc1ccc(/C=C2\SC(=S)N(CCCC(=O)NNC(=O)c3ccccc3O)C2=O)cc1`?
Xi reactivation: inactive; MLL AF4-AF9 inh: inactive; PGC1a acetyl inh: inactive; PAX8 reporter: 65.9; GSIS activator: inactive; EWS-Fli inh: 76.6; DNA binding: inactive

Results for COc1ccc(NC(=O)c2cc3ccccc3oc2=O)cc1 ?
Xi reactivation: inactive; MLL AF4-AF9 inh: inactive; PAX8 reporter: inactive; GSIS activator: inactive; EWS-Fli inh: 76; DNA binding: inactive

What do the screens show for `C[C@@H]1CCCCO[C@H](CN(C)Cc2ccc(C(=O)Nc3ccccc3N)cc2)[C@@H](C)CN([C@H](C)CO)C(=O)c2cc(NS(=O)(=O)c3ccc(F)cc3)ccc2O1`?
Xi reactivation: inactive; MLL AF4-AF9 inh: inactive; PGC1a acetyl inh: inactive; PAX8 reporter: inactive; GSIS activator: inactive; EWS-Fli inh: 61; DNA binding: inactive

How did COc1ccc(-c2[nH]ncc2CN(C)CCN2CCOCC2)cc1F do in these assays?
Xi reactivation: inactive; MLL AF4-AF9 inh: inactive; PGC1a acetyl inh: inactive; PAX8 reporter: inactive; GSIS activator: inactive; EWS-Fli inh: inactive

How did O=C(C[C@H]1CC[C@H](NC(=O)C2CCOCC2)[C@H](CO)O1)NCc1ccncc1 do in these assays?
Xi reactivation: inactive; MLL AF4-AF9 inh: inactive; PGC1a acetyl inh: inactive; GSIS activator: inactive; EWS-Fli inh: inactive

What do the screens show for `C[C@@H]1CN([C@@H](C)CO)C(=O)c2cc(NC(=O)c3ccccc3)ccc2O[C@@H](C)CCCCO[C@H]1CN(C)C(=O)Nc1cccc2ccccc12`?
Xi reactivation: inactive; MLL AF4-AF9 inh: inactive; PGC1a acetyl inh: inactive; PAX8 reporter: inactive; GSIS activator: inactive; EWS-Fli inh: 71; DNA binding: inactive

What do the screens show for `C[C@@H]1CN([C@@H](C)CO)C(=O)Cc2cc(NC(=O)Nc3ccccc3)ccc2O[C@@H]1CN(C)Cc1ccc(Cl)c(Cl)c1`?
Xi reactivation: inactive; MLL AF4-AF9 inh: inactive; PGC1a acetyl inh: inactive; PAX8 reporter: inconclusive; GSIS activator: inactive; EWS-Fli inh: inactive

How did COc1cccc(-c2ccc3c(c2)[C@H]2[C@H](CCN2S(=O)(=O)c2ccccc2F)[C@H](CO)N3)c1 do in these assays?
Xi reactivation: inactive; MLL AF4-AF9 inh: inactive; PGC1a acetyl inh: inactive; PAX8 reporter: inactive; GSIS activator: inactive; EWS-Fli inh: inactive

What do the screens show for `Cc1cc(C)cc(OCC(=O)OCC(=O)Nc2cc(S(=O)(=O)N3CCOCC3)ccc2C)c1`?
Xi reactivation: inactive; MLL AF4-AF9 inh: inactive; PGC1a acetyl inh: inactive; PAX8 reporter: inactive; GSIS activator: inactive; EWS-Fli inh: 65.8; DNA binding: inactive

What do the screens show for `Nc1nc(N)c2cc(Sc3ccc4ccccc4c3)ccc2n1`?
Xi reactivation: inactive; MLL AF4-AF9 inh: inactive; PGC1a acetyl inh: inactive; PAX8 reporter: 68; EWS-Fli inh: 69; DNA binding: inactive

What do the screens show for `C[C@@H]1CN([C@@H](C)CO)S(=O)(=O)c2ccc(C#CC(C)(C)O)cc2O[C@H]1CN(C)Cc1ccc(-c2ccccc2)cc1`?
Xi reactivation: inactive; MLL AF4-AF9 inh: inactive; PGC1a acetyl inh: inactive; GSIS activator: inactive; EWS-Fli inh: 75.4; DNA binding: inactive

How did COc1ccc(C(=O)N2CCN(S(=O)(=O)c3ccc(F)cc3)CC2)cc1OC do in these assays?
Xi reactivation: inactive; PAX8 reporter: inactive; GSIS activator: inactive

Screening data from PubChem.
